The source made the active and inactive calls. The rule behind the calls is not given here.
Columns and labels:
[1] = biological target: T1, Rod cGMP-specific 3',5'-cyclic phosphodiesterase subunit alpha (Bos taurus, UniProt P11541); experiment: Inhibition of bovine retina PDE6
T1 sequence (P11541 whole entry): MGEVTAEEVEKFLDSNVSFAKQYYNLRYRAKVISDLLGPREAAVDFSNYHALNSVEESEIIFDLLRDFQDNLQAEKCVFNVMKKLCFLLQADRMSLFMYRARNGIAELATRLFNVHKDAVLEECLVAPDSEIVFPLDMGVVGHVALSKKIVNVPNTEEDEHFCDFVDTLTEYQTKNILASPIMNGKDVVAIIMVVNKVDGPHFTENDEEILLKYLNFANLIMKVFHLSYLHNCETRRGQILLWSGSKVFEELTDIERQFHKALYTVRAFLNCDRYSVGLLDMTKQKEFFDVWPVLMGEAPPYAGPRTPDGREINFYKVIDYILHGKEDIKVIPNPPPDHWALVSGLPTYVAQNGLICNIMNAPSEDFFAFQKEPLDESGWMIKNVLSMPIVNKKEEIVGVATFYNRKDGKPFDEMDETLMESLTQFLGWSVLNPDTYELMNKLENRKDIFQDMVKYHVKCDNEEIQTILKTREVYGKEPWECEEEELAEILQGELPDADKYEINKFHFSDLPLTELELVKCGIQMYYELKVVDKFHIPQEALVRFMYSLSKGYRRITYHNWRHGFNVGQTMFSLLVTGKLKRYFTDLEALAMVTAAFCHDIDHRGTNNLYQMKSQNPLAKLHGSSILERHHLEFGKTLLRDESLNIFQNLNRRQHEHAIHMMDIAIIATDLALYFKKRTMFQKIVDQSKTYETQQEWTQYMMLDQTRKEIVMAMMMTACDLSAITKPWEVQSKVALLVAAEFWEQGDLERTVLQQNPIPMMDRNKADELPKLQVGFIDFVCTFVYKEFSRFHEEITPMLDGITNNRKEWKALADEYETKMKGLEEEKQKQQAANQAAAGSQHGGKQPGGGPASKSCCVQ

[2] = biological target: cGMP-specific 3',5'-cyclic phosphodiesterase (Bos taurus, UniProt Q28156); experiment: Inhibition of bovine platelet PDE5
Liver microsomes = experiment: Metabolic stability in human liver microsomes; type: ADME, Microsome
In short: (§1)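 Liver microsomes (human, rat or rabbit) incubated with compound (5) in pH 7.4 phosphate buffer with an NADPH-regenerating system (2.5 mM MgCl2, 2.5 mM glucose-6-phosphate, 1 mM NADP, 1 U/ml G6P dehydrogenase) at 37 °C for 1 h. Human microsomes at 1.25 mg/ml. Read-out was % parent remaining; metabolites analysed by LC/MS.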

[3] = biological target: Dual 3',5'-cyclic-AMP and -GMP phosphodiesterase 11A (Homo sapiens, UniProt Q9HCR9); experiment: Inhibition of human recombinant PDE11
[4] = Metabolic stability in human liver microsomes assessed as compound remaining after 1 hr; type: ADME, Microsome; details: read-out: Stability; in short: as §1
[5] = Permeability across human Caco-2 cells; type: ADME, cell-based; details: read-out: permeability
[6] = Inhibition of bovine heart PDE1; parameters: species or system Bos taurus
In short: (§2)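 Enzyme sources: PDE1 from bovine heart, PDE2 from bovine heart, PDE3 from bovine platelet, PDE4 human recombinant, PDE6 from bovine retina, PDE11 human recombinant. IC50 values are the mean of more than 2 determinations.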

[7] = Inhibition of bovine heart PDE2; parameters: species or system Bos taurus; in short: as §2
[8] = Inhibition of bovine platelet PDE3; parameters: species or system Bos taurus; in short: as §2
Phosphodiesterase 4 = Phosphodiesterase 4 (Homo sapiens, UniProt P27815+Q08499+Q07343+Q08493); experiment: Inhibition of human recombinant PDE4; type: protein assay; in short: as §2
[9] = Aqueous solubility of the compound; type: physicochemical; details: aqueous medium
[10] = Cytotoxicity against mouse L5178Y cells; type: cell-based
hERG (KCNH2) = hERG (KCNH2) (Homo sapiens, UniProt Q12809); experiment: Inhibition of human ERG at 10 uM
Oryctolagus cuniculus [11] = experiment: Inhibition of erectile dysfunction in New Zealand white rabbit assessed as induction of SNP-potentiated penile erection at 0.3 mg/kg, po after 2 hrs; type: functional, organism-based; parameters: dose 0.3 mg/kg
In short: (§3)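 Conscious New Zealand white rabbits, 3–4 kg, n = 4. Compound given orally, dissolved in distilled water. SNP (0.1 mg/kg in saline) injected 2 h later. Penile length (covered plus mucosa area) measured in cm with sliding calipers over a total of 2 h after dosing.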

[12] = Metabolic stability in rat liver microsomes assessed as compound remaining after 1 hr; type: ADME, Microsome; details: read-out: Stability; in short: as §1
[13] = Metabolic stability in rabbit liver microsomes assessed as compound remaining after 1 hr; type: ADME, Oryctolagus cuniculus, Microsome; details: read-out: Stability; in short: as §1
Oryctolagus cuniculus [14] = experiment: Inhibition of erectile dysfunction in New Zealand white rabbit assessed as induction of SNP-potentiated penile erection at 3 mg/kg, po after 2 hrs; type: functional, organism-based; parameters: dose 3 mg/kg; in short: as §3
[15] = Tmax in rat at 10 mg/kg, po; type: ADME, organism-based; parameters: dose 10 mg/kg, route oral; details: in vivo
In short: (§4)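 Oral dosing at 10 mg/kg in 0.5% Tween 80, given as the HCl salt, with n = 4 animals per species. Plasma PK parameters were determined: Tmax, Cmax, half-life and AUClast.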

[16] = Cmax in rat at 10 mg/kg, po; type: ADME, organism-based; parameters: dose 10 mg/kg, route oral; details: in vivo; in short: as §4
[17] = Half life in rat at 10 mg/kg, po; type: ADME, organism-based; parameters: dose 10 mg/kg, route oral; details: in vivo; in short: as §4
[18] = AUClast in rat at 10 mg/kg, po; type: ADME, organism-based; parameters: time 0 - last, dose 10 mg/kg, route oral; details: plasma; in short: as §4
[19] = Tmax in rabbit at 10 mg/kg, po; type: ADME, organism-based, Oryctolagus cuniculus; parameters: dose 10 mg/kg, route oral; details: in vivo; in short: as §4
[20] = Cmax in rabbit at 10 mg/kg, po; type: ADME, organism-based, Oryctolagus cuniculus; parameters: dose 10 mg/kg, route oral; details: in vivo; in short: as §4
[21] = Half life in rabbit at 10 mg/kg, po; type: ADME, organism-based, Oryctolagus cuniculus; parameters: dose 10 mg/kg, route oral; details: in vivo; in short: as §4
[22] = AUClast in rabbit at 10 mg/kg, po; type: ADME, organism-based, Oryctolagus cuniculus; parameters: time 0 - last, dose 10 mg/kg, route oral; details: plasma; in short: as §4

Sequence of Dual 3',5'-cyclic-AMP and -GMP phosphodiesterase 11A (Q9HCR9 whole entry): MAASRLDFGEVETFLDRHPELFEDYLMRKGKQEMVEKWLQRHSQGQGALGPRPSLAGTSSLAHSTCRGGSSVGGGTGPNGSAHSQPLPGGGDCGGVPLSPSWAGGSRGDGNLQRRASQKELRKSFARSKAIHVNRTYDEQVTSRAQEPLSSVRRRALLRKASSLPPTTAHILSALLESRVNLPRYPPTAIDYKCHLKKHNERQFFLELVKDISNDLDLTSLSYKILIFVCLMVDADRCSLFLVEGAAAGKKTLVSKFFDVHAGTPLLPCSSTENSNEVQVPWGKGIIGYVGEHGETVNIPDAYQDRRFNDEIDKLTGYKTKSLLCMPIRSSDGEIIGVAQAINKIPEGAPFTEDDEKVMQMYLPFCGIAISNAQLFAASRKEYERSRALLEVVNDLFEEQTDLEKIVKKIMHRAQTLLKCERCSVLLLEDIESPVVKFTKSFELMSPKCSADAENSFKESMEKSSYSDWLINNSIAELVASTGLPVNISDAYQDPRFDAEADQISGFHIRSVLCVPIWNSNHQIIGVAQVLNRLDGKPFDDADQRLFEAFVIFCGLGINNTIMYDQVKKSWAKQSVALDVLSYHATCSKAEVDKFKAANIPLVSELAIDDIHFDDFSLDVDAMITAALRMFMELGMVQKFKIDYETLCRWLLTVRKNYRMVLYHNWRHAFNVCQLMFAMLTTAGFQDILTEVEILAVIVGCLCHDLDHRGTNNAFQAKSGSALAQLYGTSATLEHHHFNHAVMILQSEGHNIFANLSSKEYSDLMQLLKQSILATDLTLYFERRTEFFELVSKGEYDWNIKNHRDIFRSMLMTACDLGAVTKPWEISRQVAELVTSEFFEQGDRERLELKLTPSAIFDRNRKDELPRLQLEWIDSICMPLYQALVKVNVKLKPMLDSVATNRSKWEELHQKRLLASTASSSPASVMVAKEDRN
Sequence of hERG (KCNH2) (Q12809 whole entry): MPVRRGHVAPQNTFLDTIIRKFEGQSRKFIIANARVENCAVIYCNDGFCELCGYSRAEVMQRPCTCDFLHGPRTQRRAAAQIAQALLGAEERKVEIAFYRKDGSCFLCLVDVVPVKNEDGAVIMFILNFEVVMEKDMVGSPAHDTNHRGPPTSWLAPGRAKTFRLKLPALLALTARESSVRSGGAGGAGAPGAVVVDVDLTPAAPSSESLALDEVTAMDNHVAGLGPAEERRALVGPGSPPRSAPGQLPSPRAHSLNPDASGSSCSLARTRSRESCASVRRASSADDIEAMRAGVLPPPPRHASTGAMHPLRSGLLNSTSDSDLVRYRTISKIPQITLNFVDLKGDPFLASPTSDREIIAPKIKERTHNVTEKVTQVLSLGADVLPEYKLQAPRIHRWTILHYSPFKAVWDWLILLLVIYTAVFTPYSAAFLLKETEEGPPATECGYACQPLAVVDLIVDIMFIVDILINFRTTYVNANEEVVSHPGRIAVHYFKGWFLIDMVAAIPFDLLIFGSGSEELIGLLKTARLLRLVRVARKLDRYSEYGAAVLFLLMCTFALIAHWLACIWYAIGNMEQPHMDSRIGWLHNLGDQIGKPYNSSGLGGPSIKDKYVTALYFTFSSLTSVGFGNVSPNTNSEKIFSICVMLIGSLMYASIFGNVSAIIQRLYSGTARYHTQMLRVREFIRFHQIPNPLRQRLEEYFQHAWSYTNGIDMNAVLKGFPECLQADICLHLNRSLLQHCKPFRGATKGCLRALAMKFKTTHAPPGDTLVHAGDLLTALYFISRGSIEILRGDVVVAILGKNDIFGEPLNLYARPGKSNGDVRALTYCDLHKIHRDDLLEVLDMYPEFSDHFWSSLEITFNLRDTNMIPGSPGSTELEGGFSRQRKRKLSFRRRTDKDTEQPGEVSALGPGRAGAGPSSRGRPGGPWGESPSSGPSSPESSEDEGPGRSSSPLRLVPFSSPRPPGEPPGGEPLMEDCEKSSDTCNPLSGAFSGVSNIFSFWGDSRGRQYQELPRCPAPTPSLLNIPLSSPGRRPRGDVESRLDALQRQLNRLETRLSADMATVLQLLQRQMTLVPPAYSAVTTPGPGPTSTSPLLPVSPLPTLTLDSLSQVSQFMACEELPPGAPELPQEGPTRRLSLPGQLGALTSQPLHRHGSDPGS

| Structure (SMILES) | IC50 [1] | IC50 [2] | IC50 [3] | remaining at 1 h [4] | further results |
| --- | --- | --- | --- | --- | --- |
| COc1ccc(CNc2ncnc3c(CCO)c(OC)c(NS(=O)(=O)N(C)C)cc23)cc1Cl | 7950 nM | 12 nM |  |  | Stability (Liver microsomes): Unstable |
| COC(=O)N(C)c1cc2c(NCc3ccc(OC)c(Cl)c3)ncnc2c(CCO)c1OC [listing 1 of 2 here] | 140 nM | 0.6 nM | 12000 nM | 85% | Papp [5]: 35 ×10⁻⁶ cm/s; IC50 [6]: 12000 nM; IC50 [7]: 32000 nM; IC50 [8]: 43000 nM; IC50 (Phosphodiesterase 4): 84000 nM; solubility [9]: > 2000 µg/mL; CC50 [10]: 85000 nM; inhibition at 10 µM (hERG (KCNH2)): < 20% |
| COC(=O)N(C)c1cc2c(NCc3ccc(OC)c(Cl)c3)ncnc2c(CCO)c1OC [listing 2 of 2 here] |  |  |  |  | inhibition (Oryctolagus cuniculus [11]): Active |
| COc1ccc(CNc2ncnc3c(CCO)c(OC)c(NS(C)(=O)=O)cc23)cc1Cl |  | 11 nM |  |  | Stability (Liver microsomes): Unstable |
| CCC(=O)N(C)c1cc2c(NCc3ccc(OC)c(Cl)c3)ncnc2c(CCO)c1OC | 320 nM | 1 nM | 5200 nM | 16% | remaining at 1 h [12]: > 90%; remaining at 1 h [13]: > 90%; inhibition (Oryctolagus cuniculus [14]): Active; Papp [5]: 17 ×10⁻⁶ cm/s |
| CN1CC(=O)N2[C@H](c3ccc4c(c3)OCO4)c3[nH]c4ccccc4c3C[C@@H]2C1=O | 3000 nM |  |  |  | inhibition (Oryctolagus cuniculus [14]): Active |
| COC(=O)N(C)c1cc2c(NCc3ccc(OC)c(Cl)c3)ncnc2c(CCO)c1OC.Cl |  |  |  |  | Tmax [15]: 0.2 h; Cmax [16]: 420 ng/mL; half-life [17]: 2.25 h; AUC(0-t) [18]: 540 ng·h/mL; Tmax [19]: 2.4 h; Cmax [20]: 870 ng/mL; half-life [21]: 4.2 h; AUC(0-t) [22]: 2760 ng·h/mL |
| CCC(=O)Nc1cc2c(NCc3ccc(OC)c(Cl)c3)ncnc2c(CCO)c1OC |  |  |  | 3% | remaining at 1 h [12]: 96%; remaining at 1 h [13]: 85% |

Continued, in another order:

| IC50 [1] | IC50 [2] | IC50 [3] | remaining at 1 h [4] | Structure (SMILES) | further results |
| --- | --- | --- | --- | --- | --- |
| 600 nM | 17 nM | 5000 nM |  | CCOC(=O)Nc1cc2c(NCc3ccc(OC)c(Cl)c3)ncnc2c(CCO)c1OC |  |
| 710 nM | 3 nM | 5700 nM | 72% | COC(=O)Nc1cc2c(NCc3ccc(OC)c(Cl)c3)ncnc2c(CCO)c1OC |  |
| 340 nM | 1 nM |  | 25% | COc1ccc(CNc2ncnc3c(CCO)c(OC)c(N(C)C(=O)C4CC4)cc23)cc1Cl |  |
|  | 1 nM |  | 5.5% | CCC(=O)N(CC)c1cc2c(NCc3ccc(OC)c(Cl)c3)ncnc2c(CCO)c1OC |  |
| 1100 nM | 3 nM |  | 4.8% | COc1ccc(CNc2ncnc3c(CCO)c(OC)c(N(C)C(=O)C(C)C)cc23)cc1Cl |  |
